Results reported in ChEMBL document CHEMBL4373727, “Thienopyrimidinone Derivatives That Inhibit Bacterial tRNA (Guanine37-N1)-Methyltransferase (TrmD) by Restructuring the Active Site with a Tyrosine-Flipping Mechanism” (J Med Chem, 2019).
pIC50: −log10 of the molar value. Active and inactive are the calls of the source. Unless noted, no cut-off for these calls is given here.

How the values were obtained:
Streptococcus pneumoniae = assay: Antibacterial activity against Streptococcus pneumoniae ATCC 49619 at 100 uM incubated for 24 hrs; type: functional, organism-based
Method in brief: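 Single 100 μM screen in MH medium with 3% defibrinated sheep blood at 37 °C under 5% CO2, ~5×10^5 cells/mL, 24 h.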

Staphylococcus aureus = assay: Antibacterial activity against methicillin-resistant Staphylococcus aureus ATCC 43300 at 100 uM incubated for 24 hrs; type: functional, organism-based
Method in brief: (§1)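 Single-concentration growth screen: 100 μM test compound with log-phase bacteria at about 5×10^5 cells/mL. Incubation 24 h at 37 °C. Growth read by OD600 and given as percent of untreated control. MRSA was grown in cation-adjusted Mueller–Hinton broth. M. smegmatis was grown in complete Middlebrook 7H9. Ampicillin and kanamycin served as positive controls.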

[1] = tested on: Mycolicibacterium smegmatis; assay: Antibacterial activity against Mycolicibacterium smegmatis MC2 155 at 100 uM incubated for 24 hrs; type: functional, organism-based; method in brief: as §1
Enterococcus faecalis = assay: Antibacterial activity against Enterococcus faecalis ATCC 51299 at 100 uM incubated for 24 hrs; type: functional, organism-based
Method in brief: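 Single-concentration screen in brain heart infusion broth. Log-phase cells at ~5×10^5 cells/mL were grown with 100 μM compound for 24 h at 37 °C. Growth was read as OD600 and expressed as a percentage of untreated wells. DMSO and blank controls were included.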

[2] = target: T1, tRNA (guanine-N(1)-)-methyltransferase (Pseudomonas aeruginosa (strain ATCC 15692 / DSM 22644 / CIP 104116 / JCM14847 / LMG 12228 / 1C / PRS 101 / PAO1), UniProt Q9HXQ1); assay: Inhibition of Pseudomonas aeruginosa tRNA (guanine(37)-N1)-methyltransferase (Leu5 to Asp25 residues) expressed in Escherichia coli BL21 (DE3) Rosetta T1R cells assessed as reduction in S-adenosyl-L-homocysteine production preincubated for 15 mins followed by 1.5 uM of tRNALeu(CAG) substrate and SAM addition and measured after 45 mins by MTase-Glo assay
T1 sequence (Q9HXQ1 whole entry): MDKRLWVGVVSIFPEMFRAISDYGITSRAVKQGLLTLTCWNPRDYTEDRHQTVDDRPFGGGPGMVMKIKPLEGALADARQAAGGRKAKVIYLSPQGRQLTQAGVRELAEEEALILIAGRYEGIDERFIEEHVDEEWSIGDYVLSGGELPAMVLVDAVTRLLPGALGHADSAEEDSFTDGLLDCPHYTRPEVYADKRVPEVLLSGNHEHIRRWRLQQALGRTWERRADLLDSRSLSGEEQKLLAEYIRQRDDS
Method in brief: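 MTase-Glo luminescence assay. 8 nM TrmD preincubated 15 min at ambient temperature with serially diluted inhibitor (0–500 μM) in 50 mM Tris-HCl pH 8.0, 80 mM NaCl, 1 mM MgCl2, 0.5 mM DTT, 0.01% Triton X-100. Reaction with 2 μM SAM and tRNALeu(CAG), 45 min at 37 °C. Detection 30 min in the dark, SAH read against a standard curve. IC50 by nonlinear regression. Two independent experiments in duplicate.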

Erythrocyte = assay: Hemolytic activity in human RBC at 100 uM measured after 1 hr; type: ADME, cell-based
Method in brief: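 Fresh human RBCs were PBS-washed and resuspended to OD600 24, then mixed 1:1 by volume with compound serially diluted in PBS. Incubated 1 h at 37 °C without shaking and centrifuged at 1000g for 15 min. Triton X-100 served as positive control. Run in triplicate.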

[3] = tested on: Mycobacterium tuberculosis; assay: Antibacterial activity against Mycobacterium tuberculosis ATCC 27294 at 100 uM incubated for 7 days; type: functional, organism-based

SMILES	Activity (Streptococcus pneumoniae)	Activity (Staphylococcus aureus)	Activity [1]	Activity (Enterococcus faecalis)	pIC50 [2]	Activity (Erythrocyte)	Activity [3]
CCN(CC)Cc1ccc(CNC(=O)c2csc3nc[nH]c(=O)c23)cc1	inactive	inactive	inactive	inactive	6.14	Non-Toxic	inactive
O=C(NCc1ccc(CNCCOCCO)cc1)c1csc2nc[nH]c(=O)c12	inactive	inactive	inactive	inactive	6.96	Non-Toxic	inactive
O=C(NCc1ccc(CN2CCCCC2)cc1)c1csc2nc[nH]c(=O)c12	inactive	inactive	inactive	inactive	5.96	Non-Toxic	inactive
CCCCCCCCN(Cc1ccccc1)Cc1ccc(CNC(=O)c2csc3nc[nH]c(=O)c23)cc1	inactive	inactive	inactive	inactive	4.92	Non-Toxic	inactive
O=C(NCc1ccc(CNC2CCCCC2)cc1)c1csc2nc[nH]c(=O)c12	inactive	inactive	inactive	inactive	6.10	Non-Toxic	inactive
O=C(NCc1ccc(CN2CCOCC2)cc1)c1csc2nc[nH]c(=O)c12	inactive	inactive	inactive	inactive	5.52	Non-Toxic	inactive
O=C(NCc1ccc(CNC23CC4CC(CC(C4)C2)C3)cc1)c1csc2nc[nH]c(=O)c12	inactive	inactive	inactive	inactive	6.14	Non-Toxic	inactive
CCCCCCN(Cc1ccccc1)Cc1ccc(CNC(=O)c2csc3nc[nH]c(=O)c23)cc1	inactive	inactive	inactive	inactive	5.66	–	inactive
CCCCCNCc1ccc(CNC(=O)c2csc3nc[nH]c(=O)c23)cc1	inactive	inactive	inactive	inactive	7.07	Non-Toxic	inactive
CCN(Cc1ccc(CNC(=O)c2csc3nc[nH]c(=O)c23)cc1)C1CCCCC1	inactive	inactive	inactive	inactive	6.31	Non-Toxic	inactive
CCOCCOCCNCc1ccc(CNC(=O)c2csc3nc[nH]c(=O)c23)cc1	inactive	inactive	inactive	inactive	6.68	–	inactive
CCCCCCCCN(CC)Cc1ccc(CNC(=O)c2csc3nc[nH]c(=O)c23)cc1	inactive	inactive	inactive	inactive	6.43	–	inactive
CCCCNCc1ccc(CNC(=O)c2csc3nc[nH]c(=O)c23)cc1	inactive	inactive	inactive	inactive	6.82	Non-Toxic	inactive
O=C(NCc1ccc(CNCc2ccccc2)cc1)c1csc2nc[nH]c(=O)c12	inactive	inactive	inactive	inactive	6.89	Non-Toxic	inactive
